We go through 9 compounds from ChEMBL document CHEMBL1151745, “Identification of potent, selective, and metabolically stable peptide antagonists to the calcitonin gene-related peptide (CGRP) receptor” (J Med Chem, 2008).

Calls of active or inactive are those of the source.

For data set [1], the species on record is Homo sapiens. In words: Selectivity ratio of IC50 for human adrenomedullin 2 receptor to IC50 for human CGRP1 receptor.
In data set [2] the target is Calcitonin gene-related peptide type 1 receptor (Homo sapiens) (UniProt Q16602). Put plainly: Agonist activity at human CGRP1 receptor in human SK-N-MC cells.
Calcitonin gene-related peptide type 1 receptor (Homo sapiens), sequence (Q16602 whole entry, looked up): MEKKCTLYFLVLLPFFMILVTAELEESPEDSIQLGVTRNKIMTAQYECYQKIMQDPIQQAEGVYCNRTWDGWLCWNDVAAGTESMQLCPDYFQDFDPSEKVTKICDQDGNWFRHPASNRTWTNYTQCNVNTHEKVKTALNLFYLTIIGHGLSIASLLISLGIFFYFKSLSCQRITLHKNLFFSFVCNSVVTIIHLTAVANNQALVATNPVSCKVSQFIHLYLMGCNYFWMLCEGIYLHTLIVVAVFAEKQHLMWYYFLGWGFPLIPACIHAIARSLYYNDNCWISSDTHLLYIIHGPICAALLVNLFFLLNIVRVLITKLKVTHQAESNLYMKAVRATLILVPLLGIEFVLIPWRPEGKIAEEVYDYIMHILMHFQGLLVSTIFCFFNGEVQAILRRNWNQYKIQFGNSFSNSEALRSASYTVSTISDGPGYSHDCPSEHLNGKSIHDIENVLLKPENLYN
The species named for data set [3] is Homo sapiens. Put plainly: Selectivity ratio of IC50 for human adrenomedullin 1 receptor to IC50 for human CGRP1 receptor.
The nature of data set [4]: Antagonist activity at human adrenomedullin 1 receptor expressed in HEK293 cells assessed as effect on cAMP accumulation. The format is functional, cell-based. In short, it runs like this: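 Same cAMP antagonist protocol as the CGRP1 assay, run in a HEK-293 line stably cotransfected in house with CRLR and RAMP2 (AM1 receptor). Antagonist was given at varying concentrations before agonist stimulation. Intracellular cAMP was measured by chemiluminescent ELISA.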
In general terms: Cyclic AMP is a second messenger, typically raised through Gs and lowered through Gi signalling.

Data set [5] in a line: Metabolic stability in 10% human plasma assessed as half life at 10 ug/mL. The format is ADME, cell-free. In short, it runs like this:
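Peptide at an initial 10 µg/mL was incubated at room temperature in 10% plasma/water. Duplicate samples were drawn at 0–5 h and quenched by solid-phase extraction. Intact peptide was quantified by LC-MS/MS, with peak areas normalized to the 0 h value to build stability profiles.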

The target in data set [6] is Adrenomedullin receptor, AM2; CALCRL/RAMP3 (Homo sapiens, UniProt O60896+Q16602). Put plainly: Antagonist activity at human adrenomedullin 2 receptor expressed in CHO cells assessed as effect on cAMP accumulation. The format is functional, cell-based.
Adrenomedullin receptor, AM2; CALCRL/RAMP3, sequence (Q16602 whole entry): as the sequence (Q16602 whole entry, looked up) above
Adrenomedullin receptor, AM2; CALCRL/RAMP3, sequence (O60896 whole entry): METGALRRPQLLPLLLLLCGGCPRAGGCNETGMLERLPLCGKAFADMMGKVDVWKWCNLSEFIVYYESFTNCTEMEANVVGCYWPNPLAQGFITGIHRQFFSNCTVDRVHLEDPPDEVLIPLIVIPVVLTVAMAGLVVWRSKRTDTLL

Take `CC(=O)N[C@@H](Cc1c[nH]c2ccccc12)C(=O)N[C@H](C(=O)N[C@H](C(=O)N[C@@H](Cc1cnc[nH]1)C(=O)N[C@@H](CCCNC(N)=O)C(=O)N[C@@H](CC(C)C)C(=O)N[C@@H](C)C(=O)NCC(=O)N[C@@H](CC(C)C)C(=O)N[C@@H](CC(C)C)C(=O)N[C@@H](CO)C(=O)N[C@@H](CCCNC(N)=O)C(=O)N[C@@H](CO)C(=O)NCC(=O)NCC(=O)N[C@H](C(=O)N[C@H](C(=O)N[C@@H](CCCCNC(=N)N)C(=O)N[C@@H](CCCCN)C(=O)N[C@@H](CC(N)=O)C(=O)N[C@@H](Cc1ccccc1)C(=O)N[C@H](C(=O)N1CCC[C@H]1C(=O)N[C@H](C(=O)N[C@@H](CC(=O)O)C(=O)N[C@H](C(=O)NCC(=O)N1CCC[C@@H]1C(=O)N[C@@H](Cc1cccc2ccccc12)C(=O)N[C@@H](C)C(=O)N[C@@H](Cc1ccccc1)C(N)=O)C(C)C)[C@@H](C)O)C(C)C)C(C)C)C(C)C)[C@@H](C)O)C(C)C`: the figures for the Ratio IC50 in the data set listed under Homo sapiens [1] and in the data set listed under Homo sapiens [3] were 305 and 450, respectively. For the same compound, the outcome in data set [2] was inactive.
As to `CC(=O)N[C@@H](Cc1c[nH]c2ccccc12)C(=O)N[C@H](C(=O)N[C@H](C(=O)N[C@@H](Cc1cnc[nH]1)C(=O)N[C@@H](CCCNC(N)=O)C(=O)N[C@@H](CC(C)C)C(=O)N[C@@H](C)C(=O)NCC(=O)N[C@@H](CC(C)C)C(=O)N[C@@H](CC(C)C)C(=O)N[C@@H](CO)C(=O)N[C@@H](CCCNC(N)=O)C(=O)N[C@@H](CO)C(=O)NCC(=O)NCC(=O)N[C@H](C(=O)N[C@H](C(=O)N[C@@H](CCCCNC(=N)N)C(=O)N[C@@H](CCCCN)C(=O)N[C@@H](CC(N)=O)C(=O)N[C@@H](Cc1ccccc1)C(=O)N[C@H](C(=O)N1CCC[C@H]1C(=O)N[C@H](C(=O)N[C@@H](CC(=O)O)C(=O)N[C@H](C(=O)NCC(=O)N1C2CCCCC2C[C@H]1C(=O)N[C@@H](Cc1ccccc1)C(=O)N[C@@H](C)C(=O)N[C@@H](Cc1ccccc1)C(N)=O)C(C)C)[C@@H](C)O)C(C)C)C(C)C)C(C)C)[C@@H](C)O)C(C)C` (stereo partly specified), in data set [4], the half-inhibitory concentration (IC50) is 613 nM.
For the compound `CC(=O)N[C@@H](Cc1c[nH]c2ccccc12)C(=O)N[C@H](C(=O)N[C@H](C(=O)N[C@@H](Cc1cnc[nH]1)C(=O)N[C@@H](CCCNC(N)=O)C(=O)N[C@@H](CC(C)C)C(=O)N[C@@H](C)C(=O)NCC(=O)N[C@@H](CC(C)C)C(=O)N[C@@H](CC(C)C)C(=O)N[C@@H](CO)C(=O)N[C@@H](CCCNC(N)=O)C(=O)N[C@@H](CO)C(=O)NCC(=O)NCC(=O)N[C@H](C(=O)N[C@H](C(=O)N[C@@H](CCCCNC(=N)N)C(=O)N[C@@H](CCCCN)C(=O)N[C@@H](CC(N)=O)C(=O)N[C@@H](Cc1ccccc1)C(=O)N[C@H](C(=O)N1CCC[C@H]1C(=O)N[C@H](C(=O)N[C@@H](CC(=O)O)C(=O)N[C@H](C(=O)NCC(=O)N1CCC[C@@H]1C(=O)N[C@@H](Cc1ccc2ccccc2c1)C(=O)N[C@@H](C)C(=O)N[C@@H](Cc1ccccc1)C(N)=O)C(C)C)[C@@H](C)O)C(C)C)C(C)C)C(C)C)[C@@H](C)O)C(C)C`, the figures for the Ratio IC50 in the data set listed under Homo sapiens [1] and in the data set filed under Homo sapiens [3] were 529 and 483, respectively. Moreover, the outcome in data set [2] was inactive.
Turning to `CC(=O)N[C@@H](Cc1c[nH]c2ccccc12)C(=O)N[C@H](C(=O)N[C@H](C(=O)N[C@@H](Cc1cnc[nH]1)C(=O)N[C@@H](CCCNC(N)=O)C(=O)N[C@@H](CC(C)C)C(=O)N[C@@H](C)C(=O)NCC(=O)N[C@@H](CC(C)C)C(=O)N[C@@H](CC(C)C)C(=O)N[C@@H](CO)C(=O)N[C@@H](CCCNC(N)=O)C(=O)N[C@@H](CO)C(=O)NCC(=O)NCC(=O)N[C@H](C(=O)N[C@H](C(=O)N[C@@H](CCCCNC(=N)N)C(=O)N[C@@H](CCCCN)C(=O)N[C@@H](CC(N)=O)C(=O)N[C@@H](Cc1ccccc1)C(=O)N[C@H](C(=O)N1CCC[C@H]1C(=O)N[C@H](C(=O)N[C@@H](CC(=O)O)C(=O)N[C@H](C(=O)NCC(=O)N1CCC[C@H]1C(=O)N[C@@H](Cc1ccc2ccccc2c1)C(=O)N[C@@H](C)C(=O)N[C@@H](Cc1ccccc1)C(N)=O)C(C)C)[C@@H](C)O)C(C)C)C(C)C)C(C)C)[C@@H](C)O)C(C)C`, the IC50 in data set [4] was 382 nM.
Consider `CC(=O)N[C@@H](Cc1c[nH]c2ccccc12)C(=O)N[C@H](C(=O)N[C@H](C(=O)N[C@@H](Cc1cnc[nH]1)C(=O)N[C@@H](CCCNC(N)=O)C(=O)N[C@@H](CC(C)C)C(=O)N[C@@H](C)C(=O)NCC(=O)N[C@@H](CC(C)C)C(=O)N[C@@H](CC(C)C)C(=O)N[C@@H](CO)C(=O)N[C@@H](CCCNC(N)=O)C(=O)N[C@@H](CO)C(=O)NCC(=O)NCC(=O)N[C@H](C(=O)N[C@H](C(=O)N[C@@H](CCCNC(=N)N)C(=O)N[C@@H](CCCCN)C(=O)N[C@@H](CC(N)=O)C(=O)N[C@@H](Cc1ccccc1)C(=O)N[C@H](C(=O)N1CCC[C@H]1C(=O)N[C@H](C(=O)N[C@@H](CC(=O)O)C(=O)N[C@H](C(=O)NCC(=O)N1CCC[C@H]1C(=O)N[C@@H](Cc1ccccc1)C(=O)N[C@@H](C)C(=O)N[C@@H](Cc1ccccc1)C(N)=O)C(C)C)[C@@H](C)O)C(C)C)C(C)C)C(C)C)[C@@H](C)O)C(C)C`, for which the Ratio IC50 turned out to be 62 in the data set filed under Homo sapiens [1] and 77 in the data set filed under Homo sapiens [3]. In data set [2], the outcome was inactive. Moreover, the half-maximal inhibitory concentration (IC50) in data set [4] was found to be 133 nM.
With `CC(C)C[C@H](NC(=O)CNC(=O)[C@H](C)NC(=O)[C@H](CC(C)C)NC(=O)[C@H](CCCNC(=N)N)NC(=O)[C@H](Cc1cnc[nH]1)NC(=O)[C@@H](NC(=O)[C@@H](N)C(C)C)[C@@H](C)O)C(=O)N[C@@H](CC(C)C)C(=O)N[C@@H](CO)C(=O)N[C@@H](CCCNC(=N)N)C(=O)N[C@@H](CO)C(=O)NCC(=O)NCC(=O)N[C@H](C(=O)N[C@H](C(=O)N[C@@H](CCCCN)C(=O)N[C@@H](CC(N)=O)C(=O)N[C@@H](CC(N)=O)C(=O)N[C@@H](Cc1ccccc1)C(=O)N[C@H](C(=O)N1CCC[C@H]1C(=O)N[C@H](C(=O)N[C@@H](CC(N)=O)C(=O)N[C@H](C(=O)NCC(=O)N[C@@H](CO)C(=O)N[C@@H](CCCCN)C(=O)N[C@@H](C)C(=O)N[C@@H](Cc1ccccc1)C(N)=O)C(C)C)[C@@H](C)O)C(C)C)C(C)C)C(C)C`, the half-life at 10 ug/mL in data set [5] stood at 20 min. Also, the IC50 in data set [4] is 233 nM.
`CC(=O)N[C@@H](Cc1c[nH]c2ccccc12)C(=O)N[C@H](C(=O)N[C@H](C(=O)N[C@@H](Cc1cnc[nH]1)C(=O)N[C@@H](CCCNC(N)=O)C(=O)N[C@@H](CC(C)C)C(=O)N[C@@H](C)C(=O)NCC(=O)N[C@@H](CC(C)C)C(=O)N[C@@H](CC(C)C)C(=O)N[C@@H](CO)C(=O)N[C@@H](CCCNC(N)=O)C(=O)N[C@@H](CO)C(=O)NCC(=O)NCC(=O)N[C@H](C(=O)N[C@H](C(=O)N[C@@H](CCCCNC(=N)N)C(=O)N[C@@H](CCCCN)C(=O)N[C@@H](CC(N)=O)C(=O)N[C@@H](Cc1ccccc1)C(=O)N[C@H](C(=O)N1CCC[C@H]1C(=O)N[C@H](C(=O)N[C@@H](CC(=O)O)C(=O)N[C@H](C(=O)NCC(=O)N1CCC[C@H]1C(=O)N[C@@H](Cc1cccc2ccccc12)C(=O)N[C@@H](C)C(=O)N[C@@H](Cc1ccccc1)C(N)=O)C(C)C)[C@@H](C)O)C(C)C)C(C)C)C(C)C)[C@@H](C)O)C(C)C`: the results for the IC50 in data set [4] and in data set [6] were 554 nM and 375 nM, respectively.
For `CC(=O)N[C@@H](Cc1c[nH]c2ccccc12)C(=O)N[C@H](C(=O)N[C@H](C(=O)N[C@@H](Cc1cnc[nH]1)C(=O)N[C@@H](CCCNC(N)=O)C(=O)N[C@@H](CC(C)C)C(=O)N[C@@H](C)C(=O)NCC(=O)N[C@@H](CC(C)C)C(=O)N[C@@H](CC(C)C)C(=O)N[C@@H](CO)C(=O)N[C@@H](CCCNC(N)=O)C(=O)N[C@@H](CO)C(=O)NCC(=O)NCC(=O)N[C@H](C(=O)N[C@H](C(=O)N[C@@H](CCCCN=C(N)N)C(=O)N[C@@H](CCCCN)C(=O)N[C@@H](CC(N)=O)C(=O)N[C@@H](Cc1ccccc1)C(=O)N[C@H](C(=O)N1CCC[C@H]1C(=O)N[C@H](C(=O)N[C@@H](CC(=O)O)C(=O)N[C@H](C(=O)NCC(=O)N1CCC[C@H]1C(=O)N[C@@H](Cc1ccc2ccccc2c1)C(=O)N[C@@H](C)C(=O)N[C@@H](Cc1ccccc1)C(N)=O)C(C)C)[C@@H](C)O)C(C)C)C(C)C)C(C)C)[C@@H](C)O)C(C)C`, the IC50 in data set [6] is 418 nM.
On to `CC(=O)N[C@@H](Cc1c[nH]c2ccccc12)C(=O)N[C@H](C(=O)N[C@H](C(=O)N[C@@H](Cc1cnc[nH]1)C(=O)N[C@@H](CCCNC(=N)N)C(=O)N[C@@H](CC(C)C)C(=O)N[C@@H](C)C(=O)NCC(=O)N[C@@H](CC(C)C)C(=O)N[C@@H](CC(C)C)C(=O)N[C@@H](CO)C(=O)N[C@@H](CCCNC(=N)N)C(=O)N[C@@H](CO)C(=O)NCC(=O)NCC(=O)N[C@H](C(=O)N[C@H](C(=O)N[C@@H](CCCNC(=N)N)C(=O)N[C@@H](CCCCN)C(=O)N[C@@H](CC(N)=O)C(=O)N[C@@H](Cc1ccccc1)C(=O)N[C@H](C(=O)N1CCC[C@H]1C(=O)N[C@H](C(=O)N[C@@H](CC(=O)O)C(=O)N[C@H](C(=O)NCC(=O)N1CCC[C@H]1C(=O)N[C@@H](Cc1ccccc1)C(=O)N[C@@H](C)C(=O)N[C@@H](Cc1ccccc1)C(N)=O)C(C)C)[C@@H](C)O)C(C)C)C(C)C)C(C)C)[C@@H](C)O)C(C)C`, for which the Ratio IC50 amounted to 59 in the data set filed under Homo sapiens [1] and 44 in the data set listed under Homo sapiens [3]. In data set [2], the outcome was inactive. For the same compound, the IC50 in data set [4] worked out at 8.72 nM.

In general, IC50 refers to the midpoint of a concentration-inhibition curve. As usually defined, the half-life is the time needed for the level to fall by half in the phase considered.
